The values below come from ChEMBL document CHEMBL4680176, “Identification of DOT1L inhibitors by structure-based virtual screening adapted from a nucleoside-focused library” (Eur J Med Chem, 2020).

pIC50: −log10 of the molar value. Active and inactive are the calls of the source. The rule behind the calls is not given here.

The target in assay [1] is T1, Histone-lysine N-methyltransferase, H3 lysine-79 specific (Homo sapiens, UniProt Q8TEK3). Put plainly: Inhibition of recombinant human N-terminal GST-tagged DOT1L (1 to 420 residues) expressed in Escherichia coli BL21 (DE3) using nucleosome as substrate incubated for 1 hr in presence of [3H]-SAM by liquid scintillation counting method. An outline of the steps:
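GST-tagged DOT1L catalytic domain (1-420), expressed in E. coli BL21(DE3) and Ni-affinity purified, used at 125 nM. Compound added before SAM start; 1 hr at room temperature. Product captured on P81 filters, NaHCO3-washed, and counted by scintillation.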
Target sequence in this assay (Q8TEK3 whole entry, the tested form may be a part): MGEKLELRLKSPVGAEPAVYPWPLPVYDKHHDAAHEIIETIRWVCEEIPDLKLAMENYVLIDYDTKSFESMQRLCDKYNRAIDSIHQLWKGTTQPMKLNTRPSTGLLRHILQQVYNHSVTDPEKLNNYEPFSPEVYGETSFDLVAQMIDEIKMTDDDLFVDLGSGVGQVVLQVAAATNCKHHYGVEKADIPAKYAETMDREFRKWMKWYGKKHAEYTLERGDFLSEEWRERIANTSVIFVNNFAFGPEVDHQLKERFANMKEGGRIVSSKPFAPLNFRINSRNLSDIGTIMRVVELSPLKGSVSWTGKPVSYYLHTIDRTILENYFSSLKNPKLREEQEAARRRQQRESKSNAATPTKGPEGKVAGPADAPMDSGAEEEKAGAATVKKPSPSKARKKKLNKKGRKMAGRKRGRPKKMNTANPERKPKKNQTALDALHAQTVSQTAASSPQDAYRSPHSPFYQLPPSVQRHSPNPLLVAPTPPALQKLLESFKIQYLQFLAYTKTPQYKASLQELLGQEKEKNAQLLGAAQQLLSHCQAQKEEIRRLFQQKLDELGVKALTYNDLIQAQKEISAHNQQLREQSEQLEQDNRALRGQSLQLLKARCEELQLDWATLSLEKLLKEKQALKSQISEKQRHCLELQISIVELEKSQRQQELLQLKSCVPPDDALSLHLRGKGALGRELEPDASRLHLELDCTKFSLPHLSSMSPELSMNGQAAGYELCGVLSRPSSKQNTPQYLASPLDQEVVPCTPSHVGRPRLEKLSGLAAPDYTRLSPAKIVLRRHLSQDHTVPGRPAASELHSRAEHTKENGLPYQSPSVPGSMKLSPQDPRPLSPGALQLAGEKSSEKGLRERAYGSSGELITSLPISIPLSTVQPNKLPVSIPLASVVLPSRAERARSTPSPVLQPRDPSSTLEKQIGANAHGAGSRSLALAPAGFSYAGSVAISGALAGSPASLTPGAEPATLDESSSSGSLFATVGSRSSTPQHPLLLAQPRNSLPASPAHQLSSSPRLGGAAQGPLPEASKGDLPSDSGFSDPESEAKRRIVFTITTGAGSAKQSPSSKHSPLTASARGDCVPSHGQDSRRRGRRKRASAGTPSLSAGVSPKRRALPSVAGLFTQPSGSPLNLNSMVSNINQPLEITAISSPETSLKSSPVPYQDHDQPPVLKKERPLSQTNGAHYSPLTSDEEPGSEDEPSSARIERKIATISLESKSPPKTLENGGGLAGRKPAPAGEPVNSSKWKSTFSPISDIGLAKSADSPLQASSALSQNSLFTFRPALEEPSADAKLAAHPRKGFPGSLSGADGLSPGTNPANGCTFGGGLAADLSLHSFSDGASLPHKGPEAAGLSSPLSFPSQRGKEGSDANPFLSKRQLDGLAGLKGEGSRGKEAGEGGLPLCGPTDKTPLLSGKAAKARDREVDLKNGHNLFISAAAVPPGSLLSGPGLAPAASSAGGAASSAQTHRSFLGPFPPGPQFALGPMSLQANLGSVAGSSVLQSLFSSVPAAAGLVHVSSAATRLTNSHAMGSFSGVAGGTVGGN

For assay [2], the target named is T1, Histone-lysine N-methyltransferase, H3 lysine-79 specific. Put plainly: Binding affinity to recombinant human N-terminal GST-tagged DOT1L (1 to 420 residues) expressed in Escherichia coli BL21 (DE3) assessed as increase in melting temperature at 100 uM incubated for 1 min by 1,8-ANS probe based thermal shift assay.
Target sequence in this assay (Q8TEK3 whole entry, looked up, the tested form may be a part): as the sequence (Q8TEK3 whole entry, the tested form may be a part) above
For assay [3] the target is unchanged. The assay is described as follows: Inhibition of recombinant human N-terminal GST-tagged DOT1L (1 to 420 residues) expressed in Escherichia coli BL21 (DE3) using histone as substrate incubated for 1 hr by MTase-glo based luminescence assay.
Target sequence in this assay (Q8TEK3 whole entry, the tested form may be a part): as above
For assay [4] the target is unchanged. The assay is described as follows: Binding affinity to recombinant human N-terminal GST-tagged DOT1L (1 to 420 residues) expressed in Escherichia coli BL21 (DE3) assessed as increase in melting temperature at 100 uM incubated for 1 min by 1,8-ANS probe based thermal shift assay.
Target sequence in this assay (Q8TEK3 whole entry, looked up, the tested form may be a part): as the sequence (Q8TEK3 whole entry, the tested form may be a part) above
Assay [5] has as its target DNA (cytosine-5)-methyltransferase 1 (Homo sapiens, UniProt P26358). The assay is described as follows: Inhibition of recombinant human DNMT1 using poly(dl-dC) as substrate by hotspot assay.
Assay [6] addresses Histone-lysine N-methyltransferase EZH2 (Homo sapiens, UniProt Q15910). The assay is described as follows: Inhibition of recombinant human EZH2 using core histone as substrate by hotspot assay.
The target of assay [7] is T2, Histone-lysine N-methyltransferase EHMT2 (Homo sapiens, UniProt Q96KQ7).
T2 sequence (Q96KQ7 whole entry): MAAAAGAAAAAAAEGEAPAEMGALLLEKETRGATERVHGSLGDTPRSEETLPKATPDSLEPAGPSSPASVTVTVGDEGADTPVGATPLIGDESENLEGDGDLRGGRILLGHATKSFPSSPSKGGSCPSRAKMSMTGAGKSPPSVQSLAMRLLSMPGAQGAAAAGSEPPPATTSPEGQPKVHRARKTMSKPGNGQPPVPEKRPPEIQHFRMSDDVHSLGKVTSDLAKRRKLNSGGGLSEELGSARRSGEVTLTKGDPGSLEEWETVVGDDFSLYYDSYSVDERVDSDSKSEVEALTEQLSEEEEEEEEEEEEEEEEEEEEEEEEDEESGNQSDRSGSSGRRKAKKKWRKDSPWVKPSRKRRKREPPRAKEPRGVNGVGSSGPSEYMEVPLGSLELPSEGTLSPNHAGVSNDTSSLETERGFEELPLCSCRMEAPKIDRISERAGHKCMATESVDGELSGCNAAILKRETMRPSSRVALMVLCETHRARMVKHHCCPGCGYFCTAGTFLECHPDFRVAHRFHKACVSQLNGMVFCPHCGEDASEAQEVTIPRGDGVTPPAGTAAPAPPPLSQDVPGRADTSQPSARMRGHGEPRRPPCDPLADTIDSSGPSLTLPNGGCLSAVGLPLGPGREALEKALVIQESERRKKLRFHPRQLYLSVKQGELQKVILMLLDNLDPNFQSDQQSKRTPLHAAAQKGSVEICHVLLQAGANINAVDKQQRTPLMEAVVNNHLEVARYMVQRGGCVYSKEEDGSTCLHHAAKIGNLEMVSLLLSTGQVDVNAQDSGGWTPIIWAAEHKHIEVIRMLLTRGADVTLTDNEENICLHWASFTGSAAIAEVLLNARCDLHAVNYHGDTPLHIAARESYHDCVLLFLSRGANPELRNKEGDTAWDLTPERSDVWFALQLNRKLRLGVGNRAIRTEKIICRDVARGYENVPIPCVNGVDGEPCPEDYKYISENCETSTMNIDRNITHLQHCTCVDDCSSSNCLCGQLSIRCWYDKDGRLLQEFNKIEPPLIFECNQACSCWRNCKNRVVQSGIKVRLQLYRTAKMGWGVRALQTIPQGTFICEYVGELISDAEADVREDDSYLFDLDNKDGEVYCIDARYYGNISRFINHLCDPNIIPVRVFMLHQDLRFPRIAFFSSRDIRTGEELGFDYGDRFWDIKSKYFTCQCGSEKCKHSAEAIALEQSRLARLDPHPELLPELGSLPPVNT
The assay is described as follows: Inhibition of recombinant human G9a using histone H3 (1 to 21) as substrate by hotspot assay. Particulars: for pIC50: read-out: IC50.

Assay [8] deals with T3, Histone-lysine N-methyltransferase SETD7 (Homo sapiens, UniProt Q8WTS6).
T3 sequence (Q8WTS6 whole entry): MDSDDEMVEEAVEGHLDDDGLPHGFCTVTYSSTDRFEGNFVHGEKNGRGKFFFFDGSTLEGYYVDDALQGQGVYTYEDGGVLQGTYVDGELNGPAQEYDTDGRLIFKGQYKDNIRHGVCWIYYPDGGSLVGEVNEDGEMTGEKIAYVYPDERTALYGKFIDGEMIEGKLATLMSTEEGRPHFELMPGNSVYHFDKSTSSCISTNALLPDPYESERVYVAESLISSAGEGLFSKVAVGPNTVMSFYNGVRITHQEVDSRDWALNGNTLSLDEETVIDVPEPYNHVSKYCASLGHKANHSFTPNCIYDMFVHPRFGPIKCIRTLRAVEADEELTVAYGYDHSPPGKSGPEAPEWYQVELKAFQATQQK
Put plainly: Inhibition of recombinant human SET7/9 using core histone as substrate by hotspot assay.

Assay [9] concerns the target Protein arginine N-methyltransferase 3 (Homo sapiens, UniProt O60678). Put plainly: Inhibition of recombinant human PRMT3 using histone H4 as substrate by hotspot assay. Particulars: for pIC50: read-out: IC50.
Assay [10] addresses Protein arginine N-methyltransferase 5 (Homo sapiens, UniProt O14744). The assay is described as follows: Inhibition of recombinant human PRMT5 using histone H2A as substrate by hotspot assay.
In assay [11] the target is T4, Protein arginine N-methyltransferase 7 (Homo sapiens, UniProt Q9NVM4).
T4 sequence (Q9NVM4 whole entry): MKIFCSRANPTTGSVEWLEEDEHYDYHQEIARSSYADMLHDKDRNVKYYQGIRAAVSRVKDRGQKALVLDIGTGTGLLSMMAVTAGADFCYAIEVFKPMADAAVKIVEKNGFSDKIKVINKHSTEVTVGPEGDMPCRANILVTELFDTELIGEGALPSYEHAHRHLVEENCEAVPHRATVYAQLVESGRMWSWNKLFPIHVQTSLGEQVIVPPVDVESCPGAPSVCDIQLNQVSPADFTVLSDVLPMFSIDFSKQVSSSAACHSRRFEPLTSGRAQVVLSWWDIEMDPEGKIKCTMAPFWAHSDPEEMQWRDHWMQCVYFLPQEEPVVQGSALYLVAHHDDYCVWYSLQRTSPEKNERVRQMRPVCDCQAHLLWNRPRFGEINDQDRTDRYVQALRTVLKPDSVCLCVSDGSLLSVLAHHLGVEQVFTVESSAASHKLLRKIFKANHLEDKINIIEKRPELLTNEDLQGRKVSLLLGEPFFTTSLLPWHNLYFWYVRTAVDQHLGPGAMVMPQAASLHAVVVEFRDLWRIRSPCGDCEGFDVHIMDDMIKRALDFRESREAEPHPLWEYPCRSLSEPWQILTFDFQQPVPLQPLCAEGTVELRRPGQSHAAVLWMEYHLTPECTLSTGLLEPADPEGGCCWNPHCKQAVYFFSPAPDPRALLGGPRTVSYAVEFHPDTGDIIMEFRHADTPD
Put plainly: Inhibition of recombinant human PRMT7 using GST-GAR as substrate by hotspot assay. The following applies: for pIC50: read-out: IC50.

The target in assay [12] is Protein arginine N-methyltransferase 8 (Homo sapiens, UniProt Q9NR22). The assay is described as follows: Inhibition of recombinant human PRMT8 using histone H4 as substrate by hotspot assay.
Chain of Protein arginine N-methyltransferase 8 (Q9NR22 whole entry): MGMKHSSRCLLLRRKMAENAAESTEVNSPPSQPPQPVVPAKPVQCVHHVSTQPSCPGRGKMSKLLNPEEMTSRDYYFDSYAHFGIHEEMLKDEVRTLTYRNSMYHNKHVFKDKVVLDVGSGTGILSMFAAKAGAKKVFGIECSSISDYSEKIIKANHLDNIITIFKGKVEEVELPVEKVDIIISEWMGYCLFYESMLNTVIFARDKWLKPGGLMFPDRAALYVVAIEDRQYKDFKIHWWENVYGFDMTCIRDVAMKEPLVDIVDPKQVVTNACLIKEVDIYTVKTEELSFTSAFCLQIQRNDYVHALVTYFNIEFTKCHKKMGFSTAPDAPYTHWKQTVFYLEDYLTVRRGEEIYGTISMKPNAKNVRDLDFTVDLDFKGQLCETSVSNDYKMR

Chain of DNA (cytosine-5)-methyltransferase 1 (P26358 whole entry): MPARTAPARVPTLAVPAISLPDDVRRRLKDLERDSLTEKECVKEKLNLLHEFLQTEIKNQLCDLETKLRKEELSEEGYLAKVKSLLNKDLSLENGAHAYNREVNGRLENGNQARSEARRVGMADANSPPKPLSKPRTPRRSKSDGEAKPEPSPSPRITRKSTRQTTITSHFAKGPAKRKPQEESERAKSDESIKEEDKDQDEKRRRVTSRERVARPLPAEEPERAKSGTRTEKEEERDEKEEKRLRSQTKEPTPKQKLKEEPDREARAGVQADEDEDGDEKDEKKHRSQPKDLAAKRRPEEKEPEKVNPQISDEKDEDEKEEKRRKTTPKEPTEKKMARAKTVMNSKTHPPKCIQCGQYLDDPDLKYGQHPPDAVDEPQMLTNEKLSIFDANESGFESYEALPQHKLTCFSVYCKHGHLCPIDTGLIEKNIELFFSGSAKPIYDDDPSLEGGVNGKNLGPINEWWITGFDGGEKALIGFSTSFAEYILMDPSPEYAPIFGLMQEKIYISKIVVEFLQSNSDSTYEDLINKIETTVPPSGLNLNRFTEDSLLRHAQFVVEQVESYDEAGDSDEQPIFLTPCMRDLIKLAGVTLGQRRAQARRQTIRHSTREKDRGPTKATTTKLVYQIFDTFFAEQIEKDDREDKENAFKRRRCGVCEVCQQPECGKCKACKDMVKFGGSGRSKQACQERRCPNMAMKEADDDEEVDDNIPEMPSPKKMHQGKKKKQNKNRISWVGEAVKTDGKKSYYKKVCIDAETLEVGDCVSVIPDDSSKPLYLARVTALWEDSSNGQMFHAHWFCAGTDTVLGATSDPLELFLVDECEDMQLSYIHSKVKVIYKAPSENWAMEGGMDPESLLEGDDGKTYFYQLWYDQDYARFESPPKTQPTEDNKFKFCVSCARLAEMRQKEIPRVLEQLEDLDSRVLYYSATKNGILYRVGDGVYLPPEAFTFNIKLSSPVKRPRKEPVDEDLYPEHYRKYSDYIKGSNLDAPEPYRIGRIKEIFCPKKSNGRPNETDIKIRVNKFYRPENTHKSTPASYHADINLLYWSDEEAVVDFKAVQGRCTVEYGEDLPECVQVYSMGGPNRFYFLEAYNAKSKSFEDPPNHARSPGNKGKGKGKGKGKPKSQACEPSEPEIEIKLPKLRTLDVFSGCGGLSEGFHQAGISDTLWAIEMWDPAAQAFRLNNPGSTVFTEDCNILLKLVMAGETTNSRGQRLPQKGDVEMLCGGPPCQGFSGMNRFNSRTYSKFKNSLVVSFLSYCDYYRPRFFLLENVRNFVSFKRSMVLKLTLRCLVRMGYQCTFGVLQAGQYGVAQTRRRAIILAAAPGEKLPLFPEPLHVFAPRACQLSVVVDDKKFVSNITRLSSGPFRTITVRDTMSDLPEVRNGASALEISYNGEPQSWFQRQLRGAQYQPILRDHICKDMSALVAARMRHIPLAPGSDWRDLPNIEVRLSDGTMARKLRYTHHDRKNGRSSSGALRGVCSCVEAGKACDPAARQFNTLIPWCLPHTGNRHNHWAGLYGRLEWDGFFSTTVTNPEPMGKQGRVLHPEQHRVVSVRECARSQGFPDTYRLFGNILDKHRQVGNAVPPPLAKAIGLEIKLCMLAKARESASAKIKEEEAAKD
Chain of Protein arginine N-methyltransferase 3 (O60678 whole entry): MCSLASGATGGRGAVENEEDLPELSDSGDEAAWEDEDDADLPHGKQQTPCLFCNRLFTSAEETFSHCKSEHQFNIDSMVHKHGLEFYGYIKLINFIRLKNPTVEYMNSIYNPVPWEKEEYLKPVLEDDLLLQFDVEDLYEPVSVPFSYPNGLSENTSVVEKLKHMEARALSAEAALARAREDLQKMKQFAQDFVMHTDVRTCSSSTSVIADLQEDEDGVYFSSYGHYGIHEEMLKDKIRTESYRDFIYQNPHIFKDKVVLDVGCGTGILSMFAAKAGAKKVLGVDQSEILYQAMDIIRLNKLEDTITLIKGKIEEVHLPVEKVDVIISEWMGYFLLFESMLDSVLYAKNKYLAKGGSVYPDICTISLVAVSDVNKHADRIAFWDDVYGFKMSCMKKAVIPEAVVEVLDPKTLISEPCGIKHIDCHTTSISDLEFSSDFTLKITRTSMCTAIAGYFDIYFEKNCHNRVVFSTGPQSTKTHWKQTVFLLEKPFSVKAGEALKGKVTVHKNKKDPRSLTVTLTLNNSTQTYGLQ
Chain of Histone-lysine N-methyltransferase EZH2 (Q15910 whole entry): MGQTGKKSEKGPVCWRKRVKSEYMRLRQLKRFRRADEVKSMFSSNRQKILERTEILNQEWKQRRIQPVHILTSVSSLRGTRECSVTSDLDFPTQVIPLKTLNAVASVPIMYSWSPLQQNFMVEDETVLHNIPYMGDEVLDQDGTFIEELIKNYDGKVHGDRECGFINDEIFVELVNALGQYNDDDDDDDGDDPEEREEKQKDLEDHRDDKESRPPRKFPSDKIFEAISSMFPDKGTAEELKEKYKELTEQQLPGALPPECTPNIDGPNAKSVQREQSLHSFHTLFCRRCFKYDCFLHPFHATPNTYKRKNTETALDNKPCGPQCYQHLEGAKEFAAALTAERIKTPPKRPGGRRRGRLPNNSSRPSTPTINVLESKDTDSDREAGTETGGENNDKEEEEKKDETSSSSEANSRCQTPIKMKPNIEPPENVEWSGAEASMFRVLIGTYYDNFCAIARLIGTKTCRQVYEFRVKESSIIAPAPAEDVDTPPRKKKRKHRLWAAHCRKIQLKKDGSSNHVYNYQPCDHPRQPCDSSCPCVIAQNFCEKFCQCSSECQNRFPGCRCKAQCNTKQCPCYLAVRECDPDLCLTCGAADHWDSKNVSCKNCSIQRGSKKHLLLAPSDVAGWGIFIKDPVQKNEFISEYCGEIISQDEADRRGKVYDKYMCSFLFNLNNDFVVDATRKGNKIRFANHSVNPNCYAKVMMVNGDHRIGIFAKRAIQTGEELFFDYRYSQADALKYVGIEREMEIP

In the case of `O=C(Nc1ccn(CCCNCc2ccc3c(c2)OCO3)c(=O)n1)OCc1ccccc1`, the negative logarithm of the IC50 (pIC50) (usually −log10 of the IC50, conventionally taken in molar units) in assay [1] is 3.17. Moreover, the result in assay [2] was Active.

For `O=C(Cn1cnc(C(=O)NC2CCCCC2)n1)NCc1ccc2[nH]ncc2c1`, in [3], the negative logarithm of the IC50 (pIC50) is less than 4.00.

Turning to `Nc1ncnc2c1ncn2[C@@H]1O[C@H](CNCc2ccc(OCc3ccccc3)cc2)[C@@H](O)[C@H]1O`, the outcome in [4] was Active. Besides, the negative-log IC50 (pIC50) in [1] is 3.92.

In the case of `CC(C)(C)c1ccc(NC(=O)c2ncn(CC(=O)NCc3ccc4[nH]ncc4c3)n2)cc1`, the negative-log IC50 (pIC50) in [3] is 4.65; in assay [6] (read-out: IC50) it was less than 3.60; in assay [7], less than 3.60. Moreover, the IC50 entry in assay [5], in [8], in [9] and in assay [10] was “Not Active” throughout.

For the molecule `Cc1ccc2nc(NC(=O)c3ncn(CC(=O)NCc4ccc5c(c4)OCO5)n3)[nH]c2c1`, in [3], the pIC50 is 4.25.

On to `Nc1ncnc2c1ncn2[C@@H]1O[C@H](CNCc2ccc(OCC(=O)Nc3nccs3)cc2)[C@@H](O)[C@H]1O`, for which, in assay [4], the result was Active. The pIC50 in [1] was 4.04.

Turning to `Cc1ccc(NC(=O)c2ncn(CC(=O)NCc3nc4ccccc4[nH]3)n2)cc1C`, in [1], the pIC50 was 3.89. For the same molecule, the outcome in assay [2] was Active.

Turning to `Nc1ncnc2c1ncn2[C@@H]1O[C@H](CSCC[C@H](N)C(=O)O)[C@@H](O)[C@H]1O` [S-ADENOSYLHOMOCYSTEINE], in assay [9], the pIC50 was 6.12.

On to `O=C(Cn1cnc(C(=O)NC2CCCCC2)n1)NCc1ccc2c(c1)OCO2`, for which the pIC50 in assay [3] is less than 4.00.

As to `Nc1ncnc2c1ncn2[C@@H]1O[C@H](CNCc2ccc(-c3cc(C(F)(F)F)ccc3Cl)o2)[C@@H](O)[C@H]1O`, the result in assay [4] was Active. Moreover, the negative-log IC50 (pIC50) in [1] was 4.49.

For the molecule `O=C(Nc1ccn(CCCN2CCC(c3ccccc3)CC2)c(=O)n1)OCc1ccccc1`, the negative-log IC50 (pIC50) in assay [1] is 3.15. The outcome in assay [2] was Active.

As to `CC(C)(C)c1ccc(NC(=O)c2ncn(CC(=O)NCc3ccc4c(c3)OCO4)n2)cc1`, the pIC50 in [3] was 4.63.

Take `Cc1ccc(NC(=O)c2ncn(CC(=O)NCCn3ccc4c(N)ncnc43)n2)cc1C`: the negative-log IC50 (pIC50) in assay [3] was 4.96; in [5] (read-out: IC50) it was less than 3.60. The IC50 entry in assay [6], in [7], in assay [8], in [9] and in assay [10] was “Not Active” each time.

Consider `Nc1ncnc2c1ncn2[C@@H]1O[C@H](CNC(=O)[C@@H](N)Cc2ccc(C(=O)c3ccccc3)cc2)[C@@H](O)[C@H]1O`, for which, in [4], the result was Active. The pIC50 in [1] is 4.24.

With `Nc1ncnc2c1ncn2[C@@H]1O[C@H](C(=O)N2CCC[C@H]2C(=O)OCc2ccccc2)[C@@H](O)[C@H]1O`, in assay [4], the result was Active. The pIC50 in assay [1] was 4.07.

For the molecule `Nc1ncnc2c1ccn2CCNC(=O)Cn1cnc(C(=O)NC2CCCCC2)n1`, the negative logarithm of the IC50 (pIC50) in [3] is less than 4.00.

With `CC(C)(C)c1ccc(NC(=O)c2ncn(CC(=O)NCc3ccc4c(N)nccc4c3)n2)cc1`, the pIC50 was 4.71 in [3]; 4.21 in assay [7]; 4.10 in [8] (read-out: IC50); 4.60 in assay [9]; 3.95 in [10] (read-out: IC50); 4.21 in [11]. The pIC50 in [12] is 4.27. The IC50 entry in assay [5] and in assay [6] was “Not Active” throughout.

Turning to `Nc1ncnc2c1ncn2[C@@H]1O[C@H](CNC(=O)[C@@H](N)Cc2ccc(C(F)(F)F)cc2)[C@@H](O)[C@H]1O`, the result in [4] was Active. In addition, the pIC50 in assay [1] was 3.77.

Turning to `Nc1nccc2cc(CNC(=O)Cn3cnc(C(=O)NC4CCCCC4)n3)ccc12`, the pIC50 is less than 4.00 in assay [3] and 4.02 in [12]. The IC50 result in assay [9], in assay [10] and in assay [11] was “Not Active” throughout.

For `Cc1ccc(NC(=O)c2ncn(CC(=O)NCc3ccc4c(N)nccc4c3)n2)cc1C`, the pIC50 is 4.16 in [3], 4.16 in assay [11] and 3.67 in assay [12]. For the same molecule, the IC50 entry in assay [9] and in assay [10] was “Not Active” throughout.

For the molecule `Cc1ccc(NC(=O)c2ncn(CC(=O)NCCn3cnc4[nH]ccc4c3=O)n2)cc1C`, in assay [3], the pIC50 is 3.86.

Regarding `Cc1ccc(NC(=O)c2ncn(CC(=O)NCc3ccc4c(c3)OCO4)n2)cc1C`, the pIC50 is 4.08 in [1] and 4.39 in [3]. For the same molecule, in assay [2], the outcome was Active.

With `Cc1ccc(NC(=O)c2ncn(CC(=O)NCc3ccc4[nH]ncc4c3)n2)cc1C`, the negative-log IC50 (pIC50) in assay [3] is 4.43.
